Activity calls are given as the source filed them. The calls are words filed in the database; no cut-off is given here.
Columns and labels:
[1] = molecular target: Plasminogen (Homo sapiens) (UniProt P00747); experiment: Allosteric inhibition of full length human plasmin by using chromogenic substrate spectrozyme PL preincubated for 5 mins followed by substrate addition by spectrophotometric method
How it was run: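 Inhibitor added from 0–20 mM aqueous stocks, or vehicle. After 5 min, Spectrozyme PL added (1 mM stock). Residual activity taken from initial rate of A405 rise. Logistic fit gives IC50, efficacy and Hill slope.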

[2] = molecular target: Plasminogen (Homo sapiens) (UniProt P00747); experiment: Binding affinity to human plasmin assessed as loss of intrinsic tryptophan fluorescence at 250 uM by spectrofluorometric method
[3] = molecular target: Coagulation factor XI (Homo sapiens) (UniProt P03951); experiment: Inhibition of human F11a by using chromogenic substrate S-2366 preincubated for 5 mins followed by substrate addition by spectrophotometric method
Coagulation factor XI (Homo sapiens), sequence (P03951 19-387 limits assumed): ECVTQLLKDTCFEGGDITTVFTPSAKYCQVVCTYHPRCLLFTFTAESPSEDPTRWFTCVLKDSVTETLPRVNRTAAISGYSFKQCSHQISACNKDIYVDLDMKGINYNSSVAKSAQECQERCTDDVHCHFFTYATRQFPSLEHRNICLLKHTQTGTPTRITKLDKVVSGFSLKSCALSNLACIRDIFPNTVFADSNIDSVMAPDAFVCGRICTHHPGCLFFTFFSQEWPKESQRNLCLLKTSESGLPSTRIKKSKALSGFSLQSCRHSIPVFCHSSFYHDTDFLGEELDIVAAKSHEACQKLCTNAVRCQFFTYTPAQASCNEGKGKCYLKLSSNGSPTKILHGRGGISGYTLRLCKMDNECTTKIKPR
Coagulation factor XI (Homo sapiens), sequence (P03951 388-625 limits assumed): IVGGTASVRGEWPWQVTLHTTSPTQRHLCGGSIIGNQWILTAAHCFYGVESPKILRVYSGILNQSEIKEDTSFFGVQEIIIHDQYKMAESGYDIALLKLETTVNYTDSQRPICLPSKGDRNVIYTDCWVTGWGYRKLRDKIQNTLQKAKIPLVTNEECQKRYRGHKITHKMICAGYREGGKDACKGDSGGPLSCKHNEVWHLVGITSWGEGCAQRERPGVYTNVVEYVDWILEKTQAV
How it was run: (§1)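 Tris-HCl pH 7.4 buffer (100 mM NaCl, 2.5 mM CaCl2, 0.1% PEG8000, 0.02% Tween80) at 37 °C; factor IXa buffer also held 33% ethylene glycol. Final enzyme: factor Xa 1.09 nM, XIa 0.75 nM, XIIa 10 nM, IXa 250 nM, trypsin 0.145 µg/mL, chymotrypsin […]. Inhibitor from 0–20 mM stock, 5 min preincubation, then substrate. Initial A405 rate, sigmoidal dose–response fit.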

[4] = molecular target: Coagulation factor X (Homo sapiens) (UniProt P00742); experiment: Inhibition of human F10a by using chromogenic substrate spectrozyme F10a preincubated for 5 mins followed by substrate addition by spectrophotometric method; how it was run: as §1
Coagulation factor X (Homo sapiens), sequence (P00742 41-179 limits assumed): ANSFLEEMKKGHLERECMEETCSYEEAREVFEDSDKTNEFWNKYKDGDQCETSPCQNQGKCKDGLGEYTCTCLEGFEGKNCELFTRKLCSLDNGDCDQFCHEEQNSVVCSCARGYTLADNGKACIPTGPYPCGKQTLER
Coagulation factor X (Homo sapiens), sequence (P00742 235-488 limits assumed): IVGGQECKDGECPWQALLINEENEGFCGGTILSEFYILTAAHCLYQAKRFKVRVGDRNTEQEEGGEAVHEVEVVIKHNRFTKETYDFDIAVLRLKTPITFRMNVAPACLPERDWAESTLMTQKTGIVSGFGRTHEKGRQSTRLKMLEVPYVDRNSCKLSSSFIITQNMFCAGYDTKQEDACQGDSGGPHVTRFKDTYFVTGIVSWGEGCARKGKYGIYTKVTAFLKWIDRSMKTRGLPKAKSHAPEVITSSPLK

[5] = molecular target: Prothrombin (Homo sapiens) (UniProt P00734); experiment: Inhibition of human thrombin by using chromogenic substrate spectrozyme TH preincubated for 5 mins followed by substrate addition by spectrophotometric method
How it was run: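 Thrombin at 6 nM final, 25 °C, in 20 mM Tris-HCl pH 7.4 with 100 mM NaCl, 2.5 mM CaCl2, 0.1% PEG8000, 0.02% Tween80. Inhibitor (0–20 mM stock) or vehicle preincubated 5 min with enzyme. Spectrozyme TH added (1.0 mM stock). Residual activity read as initial rate of A405 increase and fitted to a sigmoidal dose–response curve.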

[6] = molecular target: Plasminogen (Homo sapiens) (UniProt P00747); conditions: 200 uM
Homo sapiens = organism: Homo sapiens; experiment: Inhibition of human chymotrypsin using chromogenic substrate spectrozyme Cty preincubated for 5 mins followed by substrate addition by spectrophotometric method; how it was run: as §1

Plasminogen (Homo sapiens), sequence (P00747 97-580 limits assumed): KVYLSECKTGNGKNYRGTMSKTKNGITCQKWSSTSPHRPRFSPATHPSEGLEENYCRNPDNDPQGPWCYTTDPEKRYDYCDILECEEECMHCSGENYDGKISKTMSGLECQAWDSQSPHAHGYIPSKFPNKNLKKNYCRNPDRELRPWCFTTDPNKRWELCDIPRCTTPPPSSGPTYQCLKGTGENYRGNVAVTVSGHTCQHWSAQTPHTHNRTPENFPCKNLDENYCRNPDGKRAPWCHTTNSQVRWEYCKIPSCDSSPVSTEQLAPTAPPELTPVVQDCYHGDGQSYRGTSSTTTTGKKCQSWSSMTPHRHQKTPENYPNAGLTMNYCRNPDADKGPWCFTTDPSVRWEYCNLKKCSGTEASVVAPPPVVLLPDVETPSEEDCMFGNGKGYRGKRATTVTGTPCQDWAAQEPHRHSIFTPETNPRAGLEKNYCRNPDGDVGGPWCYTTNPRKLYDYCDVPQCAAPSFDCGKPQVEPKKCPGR
Plasminogen (Homo sapiens), sequence (P00747 581-810 limits assumed): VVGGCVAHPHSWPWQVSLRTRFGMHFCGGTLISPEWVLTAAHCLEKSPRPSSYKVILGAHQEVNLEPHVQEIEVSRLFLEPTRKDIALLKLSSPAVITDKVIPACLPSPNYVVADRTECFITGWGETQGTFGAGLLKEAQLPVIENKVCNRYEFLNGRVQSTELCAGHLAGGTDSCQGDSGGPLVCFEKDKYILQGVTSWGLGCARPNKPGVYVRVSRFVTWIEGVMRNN

O=c1cc(-c2ccc(OS(=O)(=O)O)cc2)oc2cc(OS(=O)(=O)O)cc(OCc3cccc(COc4cc(OS(=O)(=O)O)cc5oc(-c6ccc(OS(=O)(=O)O)cc6)cc(=O)c45)c3)c12 was tested, and the Efficacy [1] was 86%.
Work on Cc1cc(COc2cc(OS(=O)(=O)O)cc3oc(-c4ccc(OS(=O)(=O)O)c(OS(=O)(=O)O)c4)c(OS(=O)(=O)O)c(=O)c23)c(C)cc1COc1cc(OS(=O)(=O)O)cc2oc(-c3ccc(OS(=O)(=O)O)c(OS(=O)(=O)O)c3)c(OS(=O)(=O)O)c(=O)c12 yielded an Efficacy [1] of 104% and an Activity [2] of 90%.
Compound O=c1c(OS(=O)(=O)O)c(-c2ccc(OS(=O)(=O)O)c(OS(=O)(=O)O)c2)oc2cc(OS(=O)(=O)O)cc(OCc3cccc(COc4cc(OS(=O)(=O)O)cc5oc(-c6ccc(OS(=O)(=O)O)c(OS(=O)(=O)O)c6)c(OS(=O)(=O)O)c(=O)c45)c3)c12 has an Efficacy [1] of 107%.
Compound Cc1cc(COc2cc(OS(=O)(=O)O)cc3oc(-c4ccc(OS(=O)(=O)O)cc4)cc(=O)c23)c(C)cc1COc1cc(OS(=O)(=O)O)cc2oc(-c3ccc(OS(=O)(=O)O)cc3)cc(=O)c12 has an Efficacy [1] of 94% and an Activity [2] of 108%.
For O=c1cc(-c2ccc(OS(=O)(=O)O)cc2)oc2cc(OS(=O)(=O)O)cc(OC/C=C/COc3cc(OS(=O)(=O)O)cc4oc(-c5ccc(OS(=O)(=O)O)cc5)cc(=O)c34)c12, the Efficacy [1] was 90% and the Activity [2] was 101%.
O=c1cc(-c2ccc(OS(=O)(=O)O)cc2)oc2cc(OS(=O)(=O)O)cc(OCc3cccc(COc4cc(OS(=O)(=O)O)cc5oc(-c6ccc(OS(=O)(=O)O)cc6)cc(=O)c45)n3)c12 was tested, and the Efficacy [1] was 63%.
O=c1cc(-c2ccc(OS(=O)(=O)O)cc2)oc2cc(OS(=O)(=O)O)cc(OCc3ccc(COc4cc(OS(=O)(=O)O)cc5oc(-c6ccc(OS(=O)(=O)O)cc6)cc(=O)c45)cc3)c12 showed an Efficacy [1] of 89%.
With O=c1c(OS(=O)(=O)O)c(-c2ccc(OS(=O)(=O)O)c(OS(=O)(=O)O)c2)oc2cc(OS(=O)(=O)O)cc(OCCCCOc3cc(OS(=O)(=O)O)cc4oc(-c5ccc(OS(=O)(=O)O)c(OS(=O)(=O)O)c5)c(OS(=O)(=O)O)c(=O)c34)c12 the Efficacy [1] was 72%.
Work on O=c1cc(-c2ccc(OS(=O)(=O)O)cc2)oc2cc(OS(=O)(=O)O)cc(OCCCCOc3cc(OS(=O)(=O)O)cc4oc(-c5ccc(OS(=O)(=O)O)cc5)cc(=O)c34)c12 yielded an Efficacy [1] of 90%.
With O=c1c(OS(=O)(=O)O)c(-c2ccc(OS(=O)(=O)O)c(OS(=O)(=O)O)c2)oc2cc(OS(=O)(=O)O)cc(OCc3ccc(-c4ccc(COc5cc(OS(=O)(=O)O)cc6oc(-c7ccc(OS(=O)(=O)O)c(OS(=O)(=O)O)c7)c(OS(=O)(=O)O)c(=O)c56)cc4)cc3)c12 the Efficacy [1] was 80%.
For O=c1c(O)c(-c2ccc(O)c(O)c2)oc2cc(O)cc(OCc3ccc(COc4cc(O)cc5oc(-c6ccc(O)c(O)c6)c(O)c(=O)c45)cc3)c12, the Efficacy [1] was 111%, the Efficacy [3] was 109% and the Efficacy [4] was 104%. For the same compound, the Efficacy [5] was 91%.
O=c1cc(-c2ccc(OS(=O)(=O)O)cc2)oc2cc(OS(=O)(=O)O)cc(OCCOc3cc(OS(=O)(=O)O)cc4oc(-c5ccc(OS(=O)(=O)O)cc5)cc(=O)c34)c12 was tested, and the Efficacy [1] was 79%.
O=c1c(OS(=O)(=O)O)c(-c2ccc(OS(=O)(=O)O)c(OS(=O)(=O)O)c2)oc2cc(OS(=O)(=O)O)cc(OCc3cccc(COc4cc(OS(=O)(=O)O)cc5oc(-c6ccc(OS(=O)(=O)O)c(OS(=O)(=O)O)c6)c(OS(=O)(=O)O)c(=O)c45)n3)c12 gave an Efficacy [1] of 90%.
O=c1cc(-c2ccc(OS(=O)(=O)O)cc2)oc2cc(OS(=O)(=O)O)cc(OCc3ccc(COc4cc(OS(=O)(=O)O)cc5oc(-c6ccc(OS(=O)(=O)O)c(OS(=O)(=O)O)c6)c(OS(=O)(=O)O)c(=O)c45)cc3)c12 was tested, and the Efficacy [1] was 109%.
O=c1c(OS(=O)(=O)O)c(-c2ccc(OS(=O)(=O)O)c(OS(=O)(=O)O)c2)oc2cc(OS(=O)(=O)O)cc(OCc3ccc(COc4cc(OS(=O)(=O)O)cc5oc(-c6ccc(OS(=O)(=O)O)c(OS(=O)(=O)O)c6)c(OS(=O)(=O)O)c(=O)c45)cc3)c12 was tested, and the Efficacy [1] was 93 to 98%, the inhibition [6] was “Active” and the Efficacy [3] was 93%. For the same compound, the Efficacy [5] was 77% and the Efficacy (Homo sapiens) was 92%.
In the case of O=c1cc(-c2ccc(OS(=O)(=O)O)cc2)oc2cc(OS(=O)(=O)O)cc(OCc3ccc(-c4ccc(COc5cc(OS(=O)(=O)O)cc6oc(-c7ccc(OS(=O)(=O)O)cc7)cc(=O)c56)cc4)cc3)c12, the Efficacy [1] is reported as 79%.
